# Laboratory results as given in ChEMBL document CHEMBL1126855, “Synthesis and structure-activity relationships of a series of penicillin-derived HIV proteinase inhibitors containing a stereochemically unique peptide isostere” (J Med Chem, 1993).
# Key:
# [1] = molecular target: Human immunodeficiency virus type 1 protease (Human immunodeficiency virus 1, UniProt Q72874); assay: Inhibitory activity against HIV-1 protease.
# Method in brief: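 IC50 against HIV-1 proteinase, from duplicate determinations at each inhibitor concentration, with mean values used for analysis. Results were standardized against a control run in every assay.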
# [2] = system: MT4; assay: Inhibition of cytopathic effect of HIV-1 in MT-4 cells; type: functional, cell-based; conditions: Homo sapiens
Compound,IC50 [1],EC50 [2]
CCC(C)C(CO)NC(=O)[C@@H]1N[C@@H]([C@H](NC(=O)Cc2ccccc2)C(=O)NCc2ccccc2)SC1(C)C (some centres not stated),> 0.54 µM,–
CC(C)C[C@H](CO)NC(=O)[C@@H]1N[C@@H]([C@H](NC(=O)Cc2ccccc2)C(=O)NCc2ccccc2)SC1(C)C,> 4.6 µM,–
CC1(C)S[C@H]([C@H](NC(=O)Cc2ccccc2)C(=O)NCc2ccccc2)N[C@H]1C(=O)N[C@H](Cc1ccccc1)[C@H](O)CC(=O)NCCO,1.1 µM,–
C[C@@H](Cc1ccccc1)NC(=O)[C@@H]1N[C@@H]([C@H](NC(=O)Cc2ccccc2)C(=O)NCc2ccccc2)SC1(C)C,> 180 µM,–
CCCCC(CO)NC(=O)[C@@H]1N[C@@H]([C@H](NC(=O)Cc2ccccc2)C(=O)NCc2ccccc2)SC1(C)C (some centres not stated) [listing 1 of 2 here],0.25 µM,–
CC1(C)S[C@H]([C@H](NC(=O)Cc2ccccc2)C(=O)NCc2ccccc2)N[C@H]1C(=O)N[C@H](CO)CCc1ccccc1,26 µM,–
CC1(C)S[C@H]([C@H](NC(=O)Cc2ccccc2)C(=O)NCc2ccccc2)N[C@H]1C(=O)N[C@H](Cc1ccccc1)[C@H](O)CC(=O)N[C@@H](CO)c1ccccc1,0.19 µM,> 100 µM
CC1(C)S[C@H]([C@H](NC(=O)Cc2ccccc2)C(=O)NCc2ccccc2)N[C@H]1C(=O)NCC(O)CNC(=O)[C@@H]1N[C@@H]([C@H](NC(=O)Cc2ccccc2)C(=O)NCc2ccccc2)SC1(C)C,0.005 µM,2.6 µM
CC1(C)S[C@H]([C@H](NC(=O)Cc2ccccc2)C(=O)NCc2ccccc2)N[C@H]1C(=O)N[C@H](CO)Cc1ccccc1,> 170 µM,–
CC1(C)S[C@H]([C@H](NC(=O)Cc2ccccc2)C(=O)NCc2ccccc2)N[C@H]1C(=O)NCCCNC(=O)[C@@H]1N[C@@H]([C@H](NC(=O)Cc2ccccc2)C(=O)NCc2ccccc2)SC1(C)C,0.54 µM,–
C[C@H](CO)NC(=O)[C@@H]1N[C@@H]([C@H](NC(=O)Cc2ccccc2)C(=O)NCc2ccccc2)SC1(C)C,> 20 µM,–
CC(C)CNC(=O)C[C@H](O)[C@@H](Cc1ccccc1)NC(=O)[C@@H]1N[C@@H]([C@H](NC(=O)Cc2ccccc2)C(=O)NCc2ccccc2)SC1(C)C,2.8 µM,–
CC1(C)S[C@H]([C@H](NC(=O)Cc2ccccc2)C(=O)NCc2ccccc2)N[C@H]1C(=O)N[C@H](Cc1ccccc1)[C@H](O)CC(=O)NCCc1ncc[nH]1,0.3 µM,–
CC1(C)S[C@H]([C@H](NC(=O)Cc2ccccc2)C(=O)NCc2ccccc2)N[C@H]1C(N)=O,> 230 µM,–
C[C@H](Cc1ccccc1)NC(=O)[C@@H]1N[C@@H]([C@H](NC(=O)Cc2ccccc2)C(=O)NCc2ccccc2)SC1(C)C,> 180 µM,–
CC(C)[C@H](CO)NC(=O)[C@@H]1N[C@@H]([C@H](NC(=O)Cc2ccccc2)C(=O)NCc2ccccc2)SC1(C)C,> 4.7 µM,–

Compound,IC50 [1],EC50 [2]
CC1(C)S[C@H]([C@H](NC(=O)Cc2ccccc2)C(=O)NCc2ccccc2)N[C@H]1C(=O)N[C@H](Cc1ccccc1)[C@H](O)CC(=O)NCC(O)CO (some centres not stated),0.095 µM,40 µM
CC1(C)S[C@H]([C@H](NC(=O)Cc2ccccc2)C(=O)NCc2ccccc2)N[C@H]1C(=O)N[C@H](Cc1ccccc1)[C@H](O)CC(=O)NCCCO,0.054 µM,5.7 µM
CC1(C)S[C@H]([C@H](NC(=O)Cc2ccccc2)C(=O)NCc2ccccc2)N[C@H]1C(=O)N[C@H](Cc1ccccc1)[C@H](O)CC(=O)N[C@@H](CO)Cc1ccccc1,0.17 µM,> 100 µM
CC1(C)S[C@H]([C@H](NC(=O)Cc2ccccc2)C(=O)NCc2ccccc2)N[C@H]1C(=O)NCCO,180 µM,–
CCCCC(CO)NC(=O)[C@@H]1N[C@@H]([C@H](NC(=O)Cc2ccccc2)C(=O)NCc2ccccc2)SC1(C)C (some centres not stated) [listing 2 of 2 here],> 4.6 µM,–
CC(C)CNC(=O)C[C@@H](O)[C@@H](Cc1ccccc1)NC(=O)[C@@H]1N[C@@H]([C@H](NC(=O)Cc2ccccc2)C(=O)NCc2ccccc2)SC1(C)C,0.069 µM,> 150 µM
CC1(C)S[C@H]([C@H](NC(=O)Cc2ccccc2)C(=O)NCc2ccccc2)N[C@H]1C(=O)N[C@@H](CO)CCc1ccccc1,25 µM,–
CC1(C)S[C@H]([C@H](NC(=O)Cc2ccccc2)C(=O)NCc2ccccc2)N[C@H]1C(=O)N[C@H](Cc1ccccc1)[C@H](O)CC(=O)N[C@H](CO)Cc1ccccc1,0.22 µM,> 100 µM
CC1(C)S[C@H]([C@H](NC(=O)Cc2ccccc2)C(=O)NCc2ccccc2)N[C@H]1C(=O)N[C@H](Cc1ccccc1)[C@H](O)CC(=O)NCc1ccccc1,0.0046 µM,4.7 µM
CC1(C)S[C@H]([C@H](NC(=O)Cc2ccccc2)C(=O)NCc2ccccc2)N[C@H]1C(=O)N[C@H](Cc1ccccc1)[C@H](O)CC(=O)N[C@H](CO)c1ccccc1,0.17 µM,10.6 µM
CC1(C)S[C@H]([C@H](NC(=O)Cc2ccccc2)C(=O)NCc2ccccc2)N[C@H]1C(=O)N[C@H](Cc1ccccc1)[C@@H](O)CC(=O)NCc1ccccc1,2.9 µM,–
CC1(C)S[C@H]([C@H](NC(=O)Cc2ccccc2)C(=O)NCc2ccccc2)N[C@H]1C(=O)N[C@H](Cc1ccccc1)C(O)CNC(=O)Cc1ccccc1 (some centres not stated),0.053 µM,> 100 µM
CC1(C)S[C@H]([C@H](NC(=O)Cc2ccccc2)C(=O)NCc2ccccc2)N[C@H]1C(=O)N[C@H](Cc1ccccc1)[C@@H](O)CC(N)=O,1.9 µM,–
CC1(C)S[C@H]([C@H](NC(=O)Cc2ccccc2)C(=O)NCc2ccccc2)N[C@H]1C(=O)N[C@@H](CO)Cc1ccccc1,0.15 µM,–
CC1(C)S[C@H]([C@H](NC(=O)Cc2ccccc2)C(=O)NCc2ccccc2)N[C@H]1C(=O)N[C@H](Cc1ccccc1)[C@H](O)CC(N)=O,0.082 µM,> 100 µM
